Activity calls are given as the source filed them. The rule behind the calls is not given here.
T1: Pancreatic alpha-amylase (Sus scrofa) (UniProt P00690)
T1 sequence (whole entry): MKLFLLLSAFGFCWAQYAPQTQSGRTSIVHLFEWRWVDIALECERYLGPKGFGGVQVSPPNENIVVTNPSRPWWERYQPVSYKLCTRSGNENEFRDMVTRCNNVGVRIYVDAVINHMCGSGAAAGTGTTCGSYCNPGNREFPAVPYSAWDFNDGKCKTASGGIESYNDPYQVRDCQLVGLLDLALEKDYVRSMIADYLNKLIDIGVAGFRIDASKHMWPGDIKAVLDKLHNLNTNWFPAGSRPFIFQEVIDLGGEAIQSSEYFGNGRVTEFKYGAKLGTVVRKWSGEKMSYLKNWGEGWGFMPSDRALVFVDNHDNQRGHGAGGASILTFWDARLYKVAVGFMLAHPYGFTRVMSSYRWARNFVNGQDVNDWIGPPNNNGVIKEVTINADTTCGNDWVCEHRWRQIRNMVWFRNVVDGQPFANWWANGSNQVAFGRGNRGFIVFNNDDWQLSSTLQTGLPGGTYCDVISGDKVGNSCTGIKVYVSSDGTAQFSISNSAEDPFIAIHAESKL

T2: Alpha-glucosidase (Geobacillus stearothermophilus, UniProt P94451)
T2 sequence (P94451 whole entry): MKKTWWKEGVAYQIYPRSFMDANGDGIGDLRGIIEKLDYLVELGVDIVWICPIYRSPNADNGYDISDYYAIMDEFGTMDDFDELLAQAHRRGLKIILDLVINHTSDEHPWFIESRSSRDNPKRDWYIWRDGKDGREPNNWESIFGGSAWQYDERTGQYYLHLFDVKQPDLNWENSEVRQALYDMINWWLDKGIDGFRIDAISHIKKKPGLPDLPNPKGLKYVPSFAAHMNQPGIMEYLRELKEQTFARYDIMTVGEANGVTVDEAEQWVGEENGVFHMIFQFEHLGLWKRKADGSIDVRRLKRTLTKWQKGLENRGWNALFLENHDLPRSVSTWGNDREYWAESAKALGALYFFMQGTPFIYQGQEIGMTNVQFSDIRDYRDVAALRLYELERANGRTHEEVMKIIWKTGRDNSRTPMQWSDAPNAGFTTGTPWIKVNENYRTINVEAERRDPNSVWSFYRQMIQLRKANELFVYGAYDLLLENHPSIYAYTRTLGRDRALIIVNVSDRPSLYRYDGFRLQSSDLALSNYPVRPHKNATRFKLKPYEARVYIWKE

B1: Alpha-glucosidase (Geobacillus stearothermophilus), P94451 (protein)
chain: MKKTWWKEGVAYQIYPRSFMDANGDGIGDLRGIIEKLDYLVELGVDIVWICPIYRSPNADNGYDISDYYAIMDEFGTMDDFDELLAQAHRRGLKIILDLVINHTSDEHPWFIESRSSRDNPKRDWYIWRDGKDGREPNNWESIFGGSAWQYDERTGQYYLHLFDVKQPDLNWENSEVRQALYDMINWWLDKGIDGFRIDAISHIKKKPGLPDLPNPKGLKYVPSFAAHMNQPGIMEYLRELKEQTFARYDIMTVGEANGVTVDEAEQWVGEENGVFHMIFQFEHLGLWKRKADGSIDVRRLKRTLTKWQKGLENRGWNALFLENHDLPRSVSTWGNDREYWAESAKALGALYFFMQGTPFIYQGQEIGMTNVQFSDIRDYRDVAALRLYELERANGRTHEEVMKIIWKTGRDNSRTPMQWSDAPNAGFTTGTPWIKVNENYRTINVEAERRDPNSVWSFYRQMIQLRKANELFVYGAYDLLLENHPSIYAYTRTLGRDRALIIVNVSDRPSLYRYDGFRLQSSDLALSNYPVRPHKNATRFKLKPYEARVYIWKE

What was measured:
[1] = target: T1, Pancreatic alpha-amylase (Sus scrofa); assay: Inhibition of pig alpha-amylase assessed as formation of p-nitrophenol
Outline: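 Screening used each α-amylase with an equimolar mixture of the peptidyl substrate and p-nitrophenyl-α-D-pentaoside. The read-out was the rate of p-nitrophenol formation compared with the chromogenic substrate alone. Each data point was triplicated and averaged.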

[2] = system: Salivary alpha-amylase (Homo sapiens); assay: Inhibition of human salivary alpha-amylase assessed as formation of p-nitrophenol
[3] = target: T2, Alpha-glucosidase; assay: Competitive inhibition of Bacillus stearothermophilus alpha-glucosidase assessed as production of chromogenic p-Nitrphenol measured after 3 mins by HPLC and Michaelis-Menten equation
Outline: (§1)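 The chromogenic substrate was p-nitrophenyl-α-D-glucopyranoside, with p-nitrophenol formation monitored. Ki was calculated from a Dixon plot. Each measurement was triplicated and averaged.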

[4] = Competitive inhibition of rice alpha-glucosidase assessed as production of chromogenic p-Nitrphenol measured after 3 mins by HPLC and Michaelis-Menten equation; design: species or system Oryza sativa; outline: as §1
[5] = substrate: NC(=O)[C@H](Cc1ccc(O)cc1)NC(=O)[C@H](Cc1c[nH]c2ccccc12)NC(=O)CCC(=O)Nc1ccc(O[C@H]2O[C@H](CO)[C@@H](O)[C@H](O)[C@H]2O)cc1; assay: Activity at Bacillus stearothermophilus alpha-glucosidase assessed as production of chromogenic Sp-WY measured after 3 mins by HPLC Michaelis-Menten equation; settings: Geobacillus stearothermophilus
Outline: (§2)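 Alpha-glucosidase from Bacillus stearothermophillus was incubated with the substrate. Km was obtained by Michaelis–Menten kinetics. Vmax, kcat and kcat/Km were reported alongside Km. Each value was measured in triplicate and averaged.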

[6] = substrate: CC(=O)Nc1ccc(O[C@H]2O[C@H](CO)[C@@H](O)[C@H](O)[C@H]2O)cc1; assay: Activity at Bacillus stearothermophilus alpha-glucosidase assessed as production of chromogenic p-acetaminophenyl measured after 3 mins by HPLC Michaelis-Menten equation; settings: Geobacillus stearothermophilus; outline: as §2
[7] = substrate: CC(=O)Nc1ccc(O[C@H]2O[C@H](CO)[C@@H](O)[C@H](O)[C@H]2O)cc1; assay: Ratio of Kcat to Km for Bacillus stearothermophilus alpha-glucosidase assessed as production of chromogenic p-acetaminophenyl; settings: Geobacillus stearothermophilus; outline: as §2
[8] = substrate: O=[N+]([O-])c1ccc(O[C@H]2O[C@H](CO)[C@@H](O)[C@H](O)[C@H]2O)cc1; assay: Activity at Bacillus stearothermophilus alpha-glucosidase assessed as production of chromogenic p-Nitrphenol measured after 3 mins by HPLC and Michaelis-Menten equation; settings: Geobacillus stearothermophilus; outline: as §2
[9] = substrate: O=[N+]([O-])c1ccc(O[C@H]2O[C@H](CO)[C@@H](O)[C@H](O)[C@H]2O)cc1; assay: Ratio of Kcat to Km for Bacillus stearothermophilus alpha-glucosidase assessed as production of chromogenic p-Nitrphenol; settings: Geobacillus stearothermophilus; outline: as §2
[10] = substrate: NC(=O)[C@H](Cc1ccc(O)cc1)NC(=O)[C@H](Cc1c[nH]c2ccccc12)NC(=O)CCC(=O)Nc1ccc(O[C@H]2O[C@H](CO)[C@@H](O)[C@H](O)[C@H]2O)cc1; assay: Ratio of Kcat to Km for Bacillus stearothermophilus alpha-glucosidase assessed as production of chromogenic Sp-WY; settings: Geobacillus stearothermophilus; outline: as §2

Molecule | inhibition [1] | inhibition [2] | other results
NC(=O)[C@H](Cc1ccccc1)NC(=O)[C@H](Cc1ccc(O)cc1)NC(=O)CCC(=O)Nc1ccc(O[C@H]2O[C@H](CO)[C@@H](O[C@H]3O[C@H](CO)[C@@H](O[C@H]4O[C@H](CO)[C@@H](O[C@H]5O[C@H](CO)[C@@H](O[C@H]6O[C@H](CO)[C@@H](O)[C@H](O)[C@H]6O)[C@H](O)[C@H]5O)[C@H](O)[C@H]4O)[C@H](O)[C@H]3O)[C@H](O)[C@H]2O)cc1 | inactive | inactive | 
NC(=O)[C@H](Cc1c[nH]c2ccccc12)NC(=O)[C@H](Cc1c[nH]c2ccccc12)NC(=O)CCC(=O)Nc1ccc(O[C@H]2O[C@H](CO)[C@@H](O[C@H]3O[C@H](CO)[C@@H](O[C@H]4O[C@H](CO)[C@@H](O[C@H]5O[C@H](CO)[C@@H](O[C@H]6O[C@H](CO)[C@@H](O)[C@H](O)[C@H]6O)[C@H](O)[C@H]5O)[C@H](O)[C@H]4O)[C@H](O)[C@H]3O)[C@H](O)[C@H]2O)cc1 | inactive | inactive | 
NC(=O)[C@H](Cc1ccc(O)cc1)NC(=O)[C@H](Cc1ccccc1)NC(=O)CCC(=O)Nc1ccc(O[C@H]2O[C@H](CO)[C@@H](O[C@H]3O[C@H](CO)[C@@H](O[C@H]4O[C@H](CO)[C@@H](O[C@H]5O[C@H](CO)[C@@H](O[C@H]6O[C@H](CO)[C@@H](O)[C@H](O)[C@H]6O)[C@H](O)[C@H]5O)[C@H](O)[C@H]4O)[C@H](O)[C@H]3O)[C@H](O)[C@H]2O)cc1 | inactive | inactive | 
NC(=O)[C@H](Cc1ccc(O)cc1)NC(=O)[C@H](Cc1c[nH]c2ccccc12)NC(=O)CCC(=O)Nc1ccc(O)cc1 |  |  | Ki [3]: 1400 µM
NC(=O)[C@H](Cc1ccccc1)NC(=O)[C@H](Cc1c[nH]c2ccccc12)NC(=O)CCC(=O)Nc1ccc(O[C@H]2O[C@H](CO)[C@@H](O[C@H]3O[C@H](CO)[C@@H](O[C@H]4O[C@H](CO)[C@@H](O[C@H]5O[C@H](CO)[C@@H](O[C@H]6O[C@H](CO)[C@@H](O)[C@H](O)[C@H]6O)[C@H](O)[C@H]5O)[C@H](O)[C@H]4O)[C@H](O)[C@H]3O)[C@H](O)[C@H]2O)cc1 | inactive | inactive | 
O=[N+]([O-])c1ccc(O[C@H]2O[C@H](CO)[C@@H](O[C@H]3O[C@H](CO)[C@@H](O[C@H]4O[C@H](CO)[C@@H](O[C@H]5O[C@H](CO)[C@@H](O[C@H]6O[C@H](CO)[C@@H](O)[C@H](O)[C@H]6O)[C@H](O)[C@H]5O)[C@H](O)[C@H]4O)[C@H](O)[C@H]3O)[C@H](O)[C@H]2O)cc1 | inactive | inactive | 
NC(=O)[C@H](Cc1c[nH]c2ccccc12)NC(=O)[C@H](Cc1ccccc1)NC(=O)CCC(=O)Nc1ccc(O[C@H]2O[C@H](CO)[C@@H](O[C@H]3O[C@H](CO)[C@@H](O[C@H]4O[C@H](CO)[C@@H](O[C@H]5O[C@H](CO)[C@@H](O[C@H]6O[C@H](CO)[C@@H](O)[C@H](O)[C@H]6O)[C@H](O)[C@H]5O)[C@H](O)[C@H]4O)[C@H](O)[C@H]3O)[C@H](O)[C@H]2O)cc1 | inactive | inactive | 
NC(=O)[C@H](Cc1ccccc1)NC(=O)[C@H](Cc1ccccc1)NC(=O)CCC(=O)Nc1ccc(O[C@H]2O[C@H](CO)[C@@H](O[C@H]3O[C@H](CO)[C@@H](O[C@H]4O[C@H](CO)[C@@H](O[C@H]5O[C@H](CO)[C@@H](O[C@H]6O[C@H](CO)[C@@H](O)[C@H](O)[C@H]6O)[C@H](O)[C@H]5O)[C@H](O)[C@H]4O)[C@H](O)[C@H]3O)[C@H](O)[C@H]2O)cc1 | inactive | inactive | 
NC(=O)[C@H](Cc1ccc(O)cc1)NC(=O)[C@H](Cc1c[nH]c2ccccc12)NC(=O)CCC(=O)Nc1ccc(O[C@@H]2O[C@H](CO)[C@@H](O)[C@H](O)[C@H]2O)cc1 |  |  | Ki [3]: 110 µM
NC(=O)[C@H](Cc1c[nH]c2ccccc12)NC(=O)[C@H](Cc1ccc(O)cc1)NC(=O)CCC(=O)Nc1ccc(O[C@H]2O[C@H](CO)[C@@H](O[C@H]3O[C@H](CO)[C@@H](O[C@H]4O[C@H](CO)[C@@H](O[C@H]5O[C@H](CO)[C@@H](O[C@H]6O[C@H](CO)[C@@H](O)[C@H](O)[C@H]6O)[C@H](O)[C@H]5O)[C@H](O)[C@H]4O)[C@H](O)[C@H]3O)[C@H](O)[C@H]2O)cc1 | inactive | inactive | 
C[C@H]1O[C@H](O[C@H]2[C@H](O)[C@@H](O)[C@@H](O[C@H]3[C@H](O)[C@@H](O)C(O)O[C@@H]3CO)O[C@@H]2CO)[C@H](O)[C@@H](O)[C@@H]1N[C@H]1C=C(CO)[C@@H](O)[C@H](O)[C@H]1O (stereo not given in full) [ACARBOSE] |  |  | Ki [4]: 4.2 µM
NC(=O)[C@H](Cc1ccc(O)cc1)NC(=O)[C@H](Cc1c[nH]c2ccccc12)NC(=O)CCC(=O)Nc1ccc(O[C@H]2O[C@H](CO)[C@@H](O[C@H]3O[C@H](CO)[C@@H](O[C@H]4O[C@H](CO)[C@@H](O[C@H]5O[C@H](CO)[C@@H](O[C@H]6O[C@H](CO)[C@@H](O)[C@H](O)[C@H]6O)[C@H](O)[C@H]5O)[C@H](O)[C@H]4O)[C@H](O)[C@H]3O)[C@H](O)[C@H]2O)cc1 | inactive | inactive | 
NC(=O)[C@H](Cc1ccc(O)cc1)NC(=O)[C@H](Cc1ccc(O)cc1)NC(=O)CCC(=O)Nc1ccc(O[C@H]2O[C@H](CO)[C@@H](O[C@H]3O[C@H](CO)[C@@H](O[C@H]4O[C@H](CO)[C@@H](O[C@H]5O[C@H](CO)[C@@H](O[C@H]6O[C@H](CO)[C@@H](O)[C@H](O)[C@H]6O)[C@H](O)[C@H]5O)[C@H](O)[C@H]4O)[C@H](O)[C@H]3O)[C@H](O)[C@H]2O)cc1 | inactive | inactive | 
B1 |  |  | Km [5]: 13 µM; Vmax [5]: 0.00025 µM/s; kcat [5]: 0.13 s⁻¹; Km [6]: 1900 µM; Vmax [6]: 0.0015 µM/s; kcat [6]: 0.76 s⁻¹; kcat/Km [7]: 400 M⁻¹ s⁻¹; Km [8]: 1200 µM; Vmax [8]: 0.019 µM/s; kcat [8]: 9.5 s⁻¹; kcat/Km [9]: 7600 M⁻¹ s⁻¹; kcat/Km [10]: 10000 M⁻¹ s⁻¹
